Published values of several laboratories.
Medium: plasma

| SMILES | host | route | dose | setting | measurement | result |
| --- | --- | --- | --- | --- | --- | --- |
| COc1nc(-c2cc(C)c(N[C@@H](C)c3cc(F)cc(F)c3)nn2)ccc1-n1cnc(C)c1 | male Sprague-Dawley rat | oral | 5 mg/kg | single dose | MRT(0-t) | 6.87 h |
| CCOC(=O)[C@@]12C[C@@H]1[C@@H](n1ccc3c(NC)nc(C#Cc4ccc(Cl)s4)nc31)[C@H](O)[C@@H]2O | male Sprague-Dawley rat | oral | 3 mg/kg | – | MRT(0-t) | 2.44 h |
| CCc1cc(OC)c2nccc(N3CCc4c(cc(Cn5ccnc5)cc4-c4cn(C)nc4C(F)(F)F)C3=O)c2c1 | male Sprague-Dawley rat | intravenous | 3 mg/kg | – | MRT(0-inf) | 1 h |
| CCc1nc(C(N)=O)c(Nc2ccc(N3CCC(N4CCN(C)CC4)CC3)c(OC)c2)nc1NC1CCOCC1 | male Sprague-Dawley rat | oral | 10 mg/kg | – | MRT(0-t) | 19.5 h |
| CNCc1cc(-c2ccccc2F)n(S(=O)(=O)c2cccnc2)c1 | Sprague-Dawley rat | oral | 10 mg/kg | – | MRT(0-t) | 2.43 h |
| Oc1c(Br)cc(Cl)c2cccnc12 | Sprague-Dawley rat | oral | 20 mg/kg | – | MRT | 6.8 h |
| Cc1nc(Nc2ncc(C(=O)Nc3c(C)cccc3Cl)s2)cc(N2CCN(CCO)CC2)n1 | female Sprague-Dawley rat | intravenous | 5 mg/kg | – | MRT | 3.78 h |
| C#Cc1cccc(Nc2ncnc3cc(OCCOC)c(OCCOC)cc23)c1 | male Sprague-Dawley rat | oral | 12 mg/kg | single dose | MRT(0-inf) | 5.1 h |
| N#Cc1ccc(Nc2nc(N)cc(Oc3c(F)cc(-c4ccc(C#N)cc4)cc3F)n2)cc1 | Sprague-Dawley rat | oral | 5 mg/kg | – | MRT(0-inf) | 6.48 h |
| CCc1cc(C(=O)NC)c2nccc(N3CCc4c(cc(Cn5ccnc5)cc4-c4cn(C)nc4C(F)(F)F)C3=O)c2c1 | male Sprague-Dawley rat | oral | 100 mg/kg | – | MRT(0-inf) | 10.6 h |
| COc1ccc(C(C)=O)c(O)c1 | male Sprague-Dawley rat | oral | 100 mg/kg | – | MRT(0-t) | 3.83 h |
| O=C(Nc1cc(F)c(F)c(F)c1)c1ccc(F)c(S(=O)(=O)NCc2cccc(B(O)O)c2)c1 | male Sprague-Dawley rat | intravenous | 2 mg/kg | – | MRT(0-t) | 0.73 h |
